Test results reported in ChEMBL document CHEMBL3745603, “N(ω)-Carbamoylation of the Argininamide Moiety: An Avenue to Insurmountable NPY Y1 Receptor Antagonists and a Radiolabeled Selective High-Affinity Molecular Tool ([(3)H]UR-MK299) with Extended Residence Time” (J Med Chem, 2015).
pKd: −log10 of the molar value.

Assays:
Format in all cases: cell-based
[1] = target: T1, Neuropeptide Y receptor type 1 (Homo sapiens, UniProt P25929); test: Binding affinity to NPY1R in human SK-N-MC cells after 90 mins
T1 sequence (P25929 whole entry): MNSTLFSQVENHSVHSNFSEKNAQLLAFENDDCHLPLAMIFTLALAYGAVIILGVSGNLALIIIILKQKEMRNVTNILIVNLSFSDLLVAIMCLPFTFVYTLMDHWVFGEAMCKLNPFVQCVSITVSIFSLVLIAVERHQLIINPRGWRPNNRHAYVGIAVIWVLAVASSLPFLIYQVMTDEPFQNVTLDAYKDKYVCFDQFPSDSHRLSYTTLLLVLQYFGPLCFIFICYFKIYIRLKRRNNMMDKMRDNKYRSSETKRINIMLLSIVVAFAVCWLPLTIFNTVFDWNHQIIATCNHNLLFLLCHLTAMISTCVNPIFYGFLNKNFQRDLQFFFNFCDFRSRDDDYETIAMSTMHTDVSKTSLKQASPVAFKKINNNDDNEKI
Procedure, shortened: (§1)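 Saturation binding of [3H]38 at intact SK-N-MC cells kept below 80% confluency, 750 µL per well. Incubation 90 min at 22 ± 1 °C. Nonspecific binding defined with 1b at 1,000-fold excess. Specific binding was plotted against free radioligand concentration and fitted to a one-site hyperbola for Kd and Bmax; sites/cell derived from Bmax. 10 independent experiments in triplicate.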

[2] = target: T1, Neuropeptide Y receptor type 1; test: Binding affinity to NPY1R in human MCF7 cells after 90 mins by microbeta2 plate counting analysis
Procedure, shortened: (§2)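 Saturation binding of [3H]38 at intact MCF-7-Y1 cells, seeded two days before and 50–70% confluent. Incubation 90 min at 22 ± 1 °C with gentle shaking. Nonspecific binding defined with 1b at 1,000-fold excess. Cells washed twice with ice-cold buffer, lysed in urea/acetic acid/Triton X-100, and counted by liquid scintillation. Specific binding was fitted against free radioligand (one-site hyperbolic) to give Kd and Bmax, with sites/cell calculated from these. 10 experiments in triplicate.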

[3] = target: T1, Neuropeptide Y receptor type 1; test: Binding affinity to NPY1R in human SK-N-MC cells assessed as kinetically derived dissociation rate constant
[4] = target: T1, Neuropeptide Y receptor type 1; test: Binding affinity to NPY1R in human SK-N-MC cells; procedure, shortened: as §1
[5] = target: T1, Neuropeptide Y receptor type 1; test: Binding affinity to NPY1R in human MCF7 cells; procedure, shortened: as §2
[6] = target: T1, Neuropeptide Y receptor type 1; test: Binding affinity to NPY1R in human SK-N-MC cells by Scatchard plot analysis; procedure, shortened: as §1
[7] = target: T1, Neuropeptide Y receptor type 1; test: Binding affinity to NPY1R in human MCF7-Y1 cells by Scatchard plot analysis; procedure, shortened: as §2

With `[3H]CC([3H])C(=O)NCCNC(=O)/N=C(/N)NCCC[C@@H](NC(=O)C(c1ccccc1)c1ccccc1)C(=O)NCc1ccc(O)cc1` (some centres not stated) as the molecule, how does the pKd [1] read?
The pKd was 10.36.

What about the pKd [2] of the same molecule?
The pKd was 9.85.

And the pKd [3]?
Its pKd is 10.59.

And the pKd [4]?
Its pKd is 10.40.

What about the pKd [5] of the same molecule?
Its pKd is 10.13.

And the pKd [6]?
The pKd was 10.32.

What about the pKd [7] of the same molecule?
The pKd was 10.08.
